From ChEMBL document CHEMBL1221266, “Synthesis and SAR of novel, 4-(phenylsulfamoyl)phenylacetamide mGlu4 positive allosteric modulators (PAMs) identified by functional high-throughput screening (HTS)” (Bioorg Med Chem Lett, 2010)

Tests used:
[1] = target: T1, Metabotropic glutamate receptor 4 (Homo sapiens, UniProt Q14833); assay: Positive allosteric modulation of human mGlu4 receptor expressed in CHO cells assessed as potentiation of glutamate-induced calcium mobilization relative to PHCCC; type: functional, cell-based
How it was run: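 Human mGlu4/Gqi5 CHO cells with an EC20 concentration of glutamate; compounds tested in 1:3 serial dilutions from 30 μM, in triplicate on one day. The maximal response elicited by each compound was divided by the response to the control PAM PHCCC measured on the same day.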

[2] = target: T1, Metabotropic glutamate receptor 4; assay: Positive allosteric modulation of human mGlu4 receptor expressed in CHO cells assessed as potentiation of glutamate-induced calcium mobilization; type: functional, cell-based
How it was run: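 Human mGlu4 co-expressed with the chimeric G protein Gqi5 in CHO cells. Compounds were tested in the presence of an EC20 glutamate concentration as 1:3 serial dilutions starting at 30 μM. Values are the mean of triplicates run on one day. For % PHCCC, each compound's maximal response was divided by the response to the control PAM PHCCC measured that same day.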

[3] = target: T1, Metabotropic glutamate receptor 4; assay: Positive allosteric modulation of human mGlu4 receptor expressed in CHO cells assessed as potentiation of glutamate-induced calcium mobilization at > 30 uM; type: functional, cell-based
[4] = species on record: Homo sapiens; assay: Fraction unbound in human plasma
[5] = Fraction unbound in rat plasma; type: ADME, cell-free
[6] = Metabolic stability in rat liver microsomes assessed as compound remaining after 60 mins; type: ADME, Microsome; conditions: read-out: Stability
[7] = Metabolic stability in human liver microsomes assessed as compound remaining after 60 mins; type: ADME, Microsome; conditions: read-out: Stability

T1 sequence (Q14833 whole entry): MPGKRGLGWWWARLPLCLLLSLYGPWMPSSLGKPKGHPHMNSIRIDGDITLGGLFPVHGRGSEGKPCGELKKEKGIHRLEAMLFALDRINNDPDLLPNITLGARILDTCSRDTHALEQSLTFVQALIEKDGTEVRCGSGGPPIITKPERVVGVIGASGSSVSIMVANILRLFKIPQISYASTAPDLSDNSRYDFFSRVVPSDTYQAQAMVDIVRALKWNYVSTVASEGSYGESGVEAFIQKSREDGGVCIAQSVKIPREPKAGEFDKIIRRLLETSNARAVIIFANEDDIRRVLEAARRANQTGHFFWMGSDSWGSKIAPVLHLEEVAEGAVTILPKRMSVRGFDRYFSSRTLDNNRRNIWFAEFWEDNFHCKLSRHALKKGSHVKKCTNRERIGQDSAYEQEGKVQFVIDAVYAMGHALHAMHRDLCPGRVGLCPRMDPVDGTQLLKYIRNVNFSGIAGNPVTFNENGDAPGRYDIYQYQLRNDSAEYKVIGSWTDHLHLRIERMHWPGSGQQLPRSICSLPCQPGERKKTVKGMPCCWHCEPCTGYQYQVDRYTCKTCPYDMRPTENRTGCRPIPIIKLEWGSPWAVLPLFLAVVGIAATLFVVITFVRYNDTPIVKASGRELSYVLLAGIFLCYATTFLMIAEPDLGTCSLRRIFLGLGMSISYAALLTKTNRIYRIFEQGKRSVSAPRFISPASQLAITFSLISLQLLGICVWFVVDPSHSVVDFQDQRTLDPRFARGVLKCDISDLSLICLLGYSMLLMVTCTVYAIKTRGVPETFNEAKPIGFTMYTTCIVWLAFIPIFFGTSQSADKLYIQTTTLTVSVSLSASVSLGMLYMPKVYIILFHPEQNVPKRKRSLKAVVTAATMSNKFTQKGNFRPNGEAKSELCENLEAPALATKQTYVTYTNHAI

Q: With `O=C(Nc1ccc(S(=O)(=O)Nc2ccccc2Cl)cc1)c1cccc(F)n1` as the molecule, how does the Emax [1] read?
A: Its Emax is 90%.

Q: What about the EC50 [2] of the same molecule?
A: Its EC50 is 122 nM.

Q: With `O=C(Nc1ccc(S(=O)(=O)Nc2ccc(F)c(Cl)c2)cc1)c1ccccn1` as the molecule, how does the Emax [1] read?
A: Its Emax is 19.8%.

Q: And the EC50 [3]?
A: The EC50 was “Not Active”.

Q: For `Cc1cc(C)c(NS(=O)(=O)c2ccc(NC(=O)c3ccco3)cc2)c(C)c1`, which Emax [1] is on record?
A: Its Emax is 52%.

Q: What about the fraction unbound [4] of the same molecule?
A: The fraction unbound was 0.022.

Q: And the EC50 [2]?
A: The EC50 was 5960 nM.

Q: What about the fraction unbound [5] of the same molecule?
A: Its fraction unbound is 0.082.

Q: What about the remaining at 1 h [6] of the same molecule?
A: Its remaining at 1 h is 93.3%.

Q: What does the source list for `O=C(Nc1ccc(S(=O)(=O)NC2CCC2)cc1)c1ccccn1`?
A: Emax [1]: 64.4%; EC50 [2]: > 5000 nM

Q: Which results are given for `COc1cccc(C(=O)Nc2ccc(S(=O)(=O)Nc3ccccc3Cl)cc2)n1`?
A: Emax [1]: 8.6%; EC50 [3]: Not Active

Q: Which results are given for `O=C(Nc1ccc(Cl)c(S(=O)(=O)Nc2ccccc2Cl)c1)c1ccccn1`?
A: Emax [1]: 54.9%; EC50 [2]: 731 nM; remaining at 1 h [6]: 0.05%; remaining at 1 h [7]: 11.9%

Q: For `O=C(Nc1ccc(S(=O)(=O)Nc2ccccc2Cl)cc1)c1ccccn1`, which Emax [1] is on record?
A: Its Emax is 88.2%.

Q: And the fraction unbound [4]?
A: The fraction unbound was 0.001.

Q: And the EC50 [2]?
A: The EC50 was 27 nM.

Q: What about the fraction unbound [5] of the same molecule?
A: Its fraction unbound is 0.003.

Q: And the remaining at 1 h [6]?
A: Its remaining at 1 h is 0.02%.

Q: And the remaining at 1 h [7]?
A: The remaining at 1 h was 0.02%.

Q: Which results are given for `O=C(Nc1ccc(S(=O)(=O)Nc2cc(F)ccc2F)cc1)c1ccccn1`?
A: Emax [1]: 87.6%; EC50 [2]: 325 nM

Q: With `COc1ccccc1NS(=O)(=O)c1ccc(NC(=O)c2ccccn2)cc1OC` as the molecule, how does the Emax [1] read?
A: The Emax was 112%.

Q: What about the fraction unbound [4] of the same molecule?
A: The fraction unbound was 0.003.

Q: And the EC50 [2]?
A: Its EC50 is 132 nM.

Q: What about the fraction unbound [5] of the same molecule?
A: Its fraction unbound is 0.127.

Q: And the remaining at 1 h [6]?
A: The remaining at 1 h was 0.05%.

Q: And the remaining at 1 h [7]?
A: Its remaining at 1 h is 1.3%.

Q: What does the source list for `O=C(Nc1ccc(S(=O)(=O)Nc2ccccc2Cl)c(Cl)c1)c1ccccn1`?
A: Emax [1]: 102%; EC50 [2]: 19.8 nM; remaining at 1 h [6]: 0.02%; remaining at 1 h [7]: 0.63%

Q: Which results are given for `O=C(Nc1ccc(S(=O)(=O)Nc2ccccc2Cl)cc1)c1ccncn1`?
A: Emax [1]: 103%; EC50 [2]: 478 nM

Q: Which Emax [1] does the source give for `CN(c1ccccc1Cl)S(=O)(=O)c1ccc(NC(=O)c2ccncn2)cc1` here?
A: Its Emax is 31.1%.

Q: What about the fraction unbound [4] of the same molecule?
A: The fraction unbound was 0.017.

Q: What about the EC50 [2] of the same molecule?
A: The EC50 was 990 nM.

Q: And the fraction unbound [5]?
A: Its fraction unbound is 0.027.

Q: What about the remaining at 1 h [6] of the same molecule?
A: Its remaining at 1 h is 3.3%.

Q: What about the remaining at 1 h [7] of the same molecule?
A: Its remaining at 1 h is 2.5%.

Q: With `CC1CCN(S(=O)(=O)c2ccc(NC(=O)c3ccccn3)cc2)CC1` as the molecule, how does the Emax [1] read?
A: Its Emax is 35.8%.

Q: What about the EC50 [2] of the same molecule?
A: The EC50 was 372 nM.

Q: Which Emax [1] does the source give for `O=C(Nc1ccc(S(=O)(=O)N2CCc3ccccc32)cc1)c1ccccn1` here?
A: Its Emax is 12%.

Q: And the EC50 [3]?
A: The EC50 was “Not Active”.

Q: Which results are given for `Cc1cc(C)c(NS(=O)(=O)c2ccc(NC(=O)c3ccccn3)cc2)c(C)c1`?
A: Emax [1]: 60.5%; fraction unbound [4]: 0.001; EC50 [2]: 159 nM; fraction unbound [5]: 0.003; remaining at 1 h [6]: 25.8%

Q: What does the source list for `O=C(Nc1ccc(S(=O)(=O)Nc2ccccc2Cl)cc1Cl)c1ccccn1`?
A: Emax [1]: 8.1%; EC50 [3]: Not Active

Q: With `CN(c1ccccc1Cl)S(=O)(=O)c1ccc(NC(=O)c2nccs2)cc1` as the molecule, how does the Emax [1] read?
A: The Emax was 25.4%.

Q: And the fraction unbound [4]?
A: Its fraction unbound is 0.005.

Q: What about the EC50 [2] of the same molecule?
A: The EC50 was 686 nM.

Q: What about the fraction unbound [5] of the same molecule?
A: Its fraction unbound is 0.37.

Q: What about the remaining at 1 h [6] of the same molecule?
A: The remaining at 1 h was 0.08%.

Q: What about the remaining at 1 h [7] of the same molecule?
A: The remaining at 1 h was 0.1%.

Q: With `COCCNS(=O)(=O)c1ccc(NC(=O)c2ccccn2)cc1` as the molecule, how does the Emax [1] read?
A: The Emax was 22.1%.

Q: And the EC50 [2]?
A: Its EC50 is greater than 10000 nM.

Q: For `O=C(Nc1ccc(S(=O)(=O)NC2CCCCC2)cc1)c1ccccn1`, which Emax [1] is on record?
A: The Emax was 63.1%.

Q: And the EC50 [2]?
A: The EC50 was 1030 nM.

Q: Which results are given for `O=C(Nc1ccc(S(=O)(=O)NCC2CC2)cc1)c1ccccn1`?
A: Emax [1]: 70.2%; EC50 [2]: > 5000 nM

Q: For `O=C(Nc1ccc(S(=O)(=O)Nc2ccccc2)cc1)c1ccccn1`, which Emax [1] is on record?
A: The Emax was 69.2%.

Q: What about the EC50 [2] of the same molecule?
A: The EC50 was 177 nM.

Q: With `O=C(Nc1ccc(S(=O)(=O)Cc2ccccc2Cl)cc1)c1ccccn1` as the molecule, how does the Emax [1] read?
A: Its Emax is 46.3%.

Q: Which results are given for `O=C(Nc1ccc(S(=O)(=O)Nc2ccc(Cl)c(C(F)(F)F)c2)cc1)c1ccccn1`?
A: Emax [1]: 19.5%; EC50 [3]: Not Active

Q: For `O=C(Nc1ccc(S(=O)(=O)Nc2ccccc2F)cc1)c1ccccn1`, which Emax [1] is on record?
A: Its Emax is 91.7%.

Q: What about the EC50 [2] of the same molecule?
A: The EC50 was 206 nM.

Q: For `O=C(Nc1ccc(S(=O)(=O)Nc2ccccc2Cl)cc1)c1ccsc1`, which Emax [1] is on record?
A: Its Emax is 54.2%.

Q: And the EC50 [2]?
A: The EC50 was 269 nM.

Q: With `O=C(Nc1ccc(S(=O)(=O)NC2CC2)cc1)c1ccccn1` as the molecule, how does the Emax [1] read?
A: The Emax was 23.7%.

Q: And the EC50 [2]?
A: Its EC50 is greater than 10000 nM.

Q: With `O=C(Nc1ccc(S(=O)(=O)N2CCCC2)cc1)c1ccccn1` as the molecule, how does the Emax [1] read?
A: The Emax was 15.4%.

Q: What about the EC50 [3] of the same molecule?
A: Its EC50 is “Not Active”.

Q: Which Emax [1] does the source give for `O=C(Nc1ccc(CS(=O)(=O)c2ccccc2Cl)cc1)c1ccccn1` here?
A: The Emax was 46.5%.

Q: What about the EC50 [2] of the same molecule?
A: Its EC50 is 2170 nM.

Q: Which Emax [1] does the source give for `O=C(Nc1ccc(S(=O)(=O)Nc2ccccc2Cl)cc1)c1nccs1` here?
A: The Emax was 79.4%.

Q: What about the fraction unbound [4] of the same molecule?
A: The fraction unbound was 0.001.

Q: What about the EC50 [2] of the same molecule?
A: The EC50 was 77.4 nM.

Q: What about the fraction unbound [5] of the same molecule?
A: The fraction unbound was 0.001.

Q: And the remaining at 1 h [6]?
A: Its remaining at 1 h is 1.2%.

Q: What about the remaining at 1 h [7] of the same molecule?
A: Its remaining at 1 h is 0.84%.
